According to ChEMBL document CHEMBL4308900, “Synthesis and identification of 2,4-bisanilinopyrimidines bearing 2,2,6,6-tetramethylpiperidine-N-oxyl as potential Aurora A inhibitors” (Bioorg Med Chem, 2019):
Values belong to the compound of their own block, whether it stands above or below them. Active and inactive are the calls of the source. The rule behind the calls is not given here.

Assays:
[1] = test system: A549; assay: Antiproliferative activity against human A549 cells after 48 hrs by MTT assay; format: functional
Method in brief: (§1)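 MTT assay: cells attached 4–6 h at 37 °C, 5% CO2, then exposed 48 h to graded concentrations from DMSO stocks; 5 mg/mL MTT added for 4 h, formazan dissolved in DMSO, absorbance at 490 nm. GI50 from log plot of percent of control versus concentration; mean of three independent experiments.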

[2] = test system: LoVo; assay: Antiproliferative activity against human LoVo cells after 48 hrs by MTT assay; format: functional; method in brief: as §1
[3] = test system: HepG2; assay: Antiproliferative activity against human HepG2 cells after 48 hrs by MTT assay; format: functional; method in brief: as §1
[4] = test system: HeLa; assay: Antiproliferative activity against human HeLa cells after 48 hrs by MTT assay; format: functional; method in brief: as §1
[5] = biological target: Aurora kinase B (Homo sapiens, UniProt Q96GD4); assay: Inhibition of Aurora B (unknown origin) using kemptide acetate salt as substrate after 30 mins by kinase-Glo luminescence method
[6] = biological target: T1, Aurora kinase A (Homo sapiens, UniProt O14965); assay: Inhibition of Aurora A (unknown origin) using kemptide acetate salt as substrate after 30 mins by kinase-Glo luminescence method
T1 sequence (O14965 whole entry): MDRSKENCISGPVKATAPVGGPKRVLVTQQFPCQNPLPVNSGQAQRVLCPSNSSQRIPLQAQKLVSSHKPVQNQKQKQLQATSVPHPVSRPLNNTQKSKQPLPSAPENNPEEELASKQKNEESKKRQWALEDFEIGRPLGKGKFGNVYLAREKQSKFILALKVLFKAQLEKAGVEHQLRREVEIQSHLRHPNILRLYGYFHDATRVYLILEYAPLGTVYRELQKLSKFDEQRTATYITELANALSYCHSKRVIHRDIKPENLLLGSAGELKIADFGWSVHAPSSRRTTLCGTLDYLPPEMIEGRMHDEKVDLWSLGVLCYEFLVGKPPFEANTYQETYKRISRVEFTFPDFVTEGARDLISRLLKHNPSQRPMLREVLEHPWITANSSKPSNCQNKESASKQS

[7] = test system: HeLa; assay: Cell cycle arrest in human HeLa cells assessed as decrease in cyclin B1 protein expression at 5 uM after 12 hrs by Western blot analysis; format: functional, cell-based
Method in brief: (§2)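 HeLa cells treated 12 h (0.1, 1, 5 μM for apoptosis proteins); lysed in Tris pH 7.5/NP-40/SDS buffer with protease inhibitors, equal protein on 10% SDS-PAGE, PVDF, 5% BSA block, primary antibodies overnight at 4 °C, β-actin loading control; mean ± SD.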

[8] = test system: HeLa; assay: Cell cycle arrest in human HeLa cells assessed as accumulation at S phase at 5 uM after 12 hrs by propidium iodide staining-based flow cytometric analysis (reference value: 5.74%); format: functional
Method in brief: (§3)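 HeLa cells exposed 12 h to 1 or 5 μM compound diluted from DMSO (DMSO control), fixed, stained with propidium iodide; DNA content measured by flow cytometry and G1, S, G2/M fractions calculated from the DNA histogram.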

[9] = test system: HeLa; assay: Induction of microtubule disruption in human HeLa cells at 1 uM after 24 hrs by DAPI staining based immunofluorescence microscopic analysis; format: functional, cell-based
Method in brief: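 HeLa cells on coverslips treated 24 h (0.1 or 1 μM; DMSO control); fixed in 4% paraformaldehyde, permeabilised in 0.1% Triton X-100 with 2% BSA, anti-α-tubulin overnight at 4 °C, FITC secondary 2 h room temperature, DAPI for DNA; confocal imaging.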

[10] = test system: HeLa; assay: Cell cycle arrest in human HeLa cells assessed as decrease in cdc2 protein expression at 5 uM after 12 hrs by Western blot analysis; format: functional, cell-based; method in brief: as §2
[11] = test system: HeLa; assay: Cell cycle arrest in human HeLa cells assessed as accumulation at G2/M phase at 5 uM after 12 hrs by propidium iodide staining-based flow cytometric analysis (reference value: 23.57%); format: functional; method in brief: as §3
[12] = test system: HeLa; assay: Cell cycle arrest in human HeLa cells assessed as accumulation at G1 phase at 5 uM after 12 hrs by propidium iodide staining-based flow cytometric analysis (reference value: 70.68%); format: functional; method in brief: as §3

Sequence of Aurora kinase B (Q96GD4 whole entry): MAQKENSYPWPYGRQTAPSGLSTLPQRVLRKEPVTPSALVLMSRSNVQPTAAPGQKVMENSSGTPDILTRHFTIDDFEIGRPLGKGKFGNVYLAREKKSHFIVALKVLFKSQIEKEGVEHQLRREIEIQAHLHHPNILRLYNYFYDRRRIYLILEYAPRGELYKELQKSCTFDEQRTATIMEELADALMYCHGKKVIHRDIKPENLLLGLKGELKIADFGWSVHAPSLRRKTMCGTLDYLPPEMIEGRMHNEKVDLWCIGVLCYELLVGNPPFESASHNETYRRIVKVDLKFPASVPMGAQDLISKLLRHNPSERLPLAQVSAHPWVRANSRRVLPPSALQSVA

Structure (SMILES): CC1(C)CC(NC(=O)c2ccc(Nc3ncc(Cl)c(Nc4ccccc4Cl)n3)cc2)CC(C)(C)N1[O]
- GI50 ([1]; A549, 48 h): 3.6 µM
- GI50 [2]: 3.2 µM
- GI50 ([3]; HepG2, 48 h): 1.6 µM
- GI50 [4]: 10.2 µM
- IC50 [5]: 0.00029 µM
- IC50 [6]: 0.00019 µM

Structure (SMILES): CC1(C)CC(NC(=O)c2ccc(Nc3ncc([N+](=O)[O-])c(Nc4ccc(C(=O)Nc5ccccc5Cl)cc4)n3)cc2)CC(C)(C)N1[O]
- GI50 ([1]; A549, 48 h): 2.5 µM
- GI50 [2]: 28.5 µM
- GI50 ([3]; HepG2, 48 h): 3.4 µM
- GI50 [4]: 23.2 µM
- IC50 [5]: 0.00307 µM
- IC50 [6]: 0.00548 µM

Structure (SMILES): CC1(C)CC(NC(=O)c2ccc(Nc3ncc([N+](=O)[O-])c(Nc4ccc(C(=O)Nc5cccc(Cl)c5)cc4)n3)cc2)CC(C)(C)N1[O]
- GI50 ([1]; A549, 48 h): 14.2 µM
- GI50 [2]: 39.6 µM
- GI50 ([3]; HepG2, 48 h): 12.5 µM
- GI50 [4]: 49.5 µM
- IC50 [5]: 0.027 µM
- IC50 [6]: 0.00011 µM

Structure (SMILES): CC1(C)CC(NC(=O)c2ccc(Nc3nc(Nc4ccc(C(=O)O)cc4)ncc3Br)cc2)CC(C)(C)N1[O]
- GI50 [1]: > 100 µM
- GI50 [2]: > 100 µM
- GI50 [3]: 35.8 µM
- GI50 [4]: > 100 µM

Structure (SMILES): CC1(C)CC(NC(=O)c2ccc(Nc3ncc([N+](=O)[O-])c(Nc4cccc(O)c4)n3)cc2)CC(C)(C)N1[O]
- GI50 ([1]; A549, 48 h): 13.2 µM
- GI50 [2]: 39.6 µM
- GI50 ([3]; HepG2, 48 h): 21.7 µM
- GI50 [4]: 36.5 µM
- IC50 [5]: 0.0035 µM
- IC50 [6]: 0.00014 µM

Structure (SMILES): CC1(C)CC(NC(=O)c2ccc(Nc3nc(Nc4ccc(C(=O)O)cc4)ncc3F)cc2)CC(C)(C)N1[O]
- GI50 [1]: 18.5 µM
- GI50 [2]: 65.3 µM
- GI50 [3]: 26.8 µM
- GI50 [4]: 21.3 µM

Structure (SMILES): CC1(C)CC(NC(=O)c2ccc(Nc3nc(Nc4ccc(C(=O)O)cc4)ncc3[N+](=O)[O-])cc2)CC(C)(C)N1[O]
- GI50 [1]: 29.6 µM
- GI50 [2]: 27.4 µM
- GI50 [3]: 11.8 µM
- GI50 [4]: 27.3 µM

Structure (SMILES): CC1(C)CC(NC(=O)c2ccc(Nc3nc(Nc4ccc(C(=O)O)cc4)ncc3Cl)cc2)CC(C)(C)N1[O]
- GI50 [1]: > 100 µM
- GI50 [2]: 56.6 µM
- GI50 [3]: 48.2 µM
- GI50 [4]: 56.5 µM

Structure (SMILES): CC1(C)CC(NC(=O)c2ccc(Nc3ncc([N+](=O)[O-])c(Nc4ccccc4O)n3)cc2)CC(C)(C)N1[O]
- GI50 ([1]; A549, 48 h): 11.2 µM
- GI50 [2]: 28.3 µM
- GI50 ([3]; HepG2, 48 h): 3.7 µM
- GI50 [4]: 13.9 µM
- IC50 [5]: 0.0113 µM
- IC50 [6]: 0.0085 µM

Structure (SMILES): CC1(C)CC(NC(=O)c2ccc(Nc3ncc([N+](=O)[O-])c(Nc4ccc(O)cc4)n3)cc2)CC(C)(C)N1[O]
- GI50 ([1]; A549, 48 h): 14.3 µM
- GI50 [2]: 43.8 µM
- GI50 ([3]; HepG2, 48 h): 21.5 µM
- GI50 [4]: 34.3 µM
- IC50 [5]: 0.0035 µM
- IC50 [6]: 0.00059 µM

Structure (SMILES): Cc1cc(Nc2cc(N3CCN(C)CC3)nc(Sc3ccc(NC(=O)C4CC4)cc3)n2)n[nH]1
- GI50 [1]: 35.8 µM
- GI50 [2]: 45.3 µM
- GI50 [3]: 53.3 µM
- Activity [7]: Active
- Activity [8]: 26.6%
- GI50 [4]: 46.2 µM
- Activity [9]: inactive
- Activity [10]: Active
- Activity [11]: 39%
- Activity [12]: 34.4%

Structure (SMILES): CC1(C)CC(NC(=O)c2ccc(Nc3ncc([N+](=O)[O-])c(Nc4ccccc4Cl)n3)cc2)CC(C)(C)N1[O]
- GI50 ([1]; A549, 48 h): 2.8 µM
- GI50 [2]: 35.2 µM
- GI50 ([3]; HepG2, 48 h): 3.7 µM
- GI50 [4]: 53.1 µM
- IC50 [5]: 0.00329 µM
- IC50 [6]: 0.00186 µM

Structure (SMILES): CC1(C)CC(NC(=O)c2ccc(Nc3ncc([N+](=O)[O-])c(Nc4cccc(Cl)c4)n3)cc2)CC(C)(C)N1[O]
- GI50 ([1]; A549, 48 h): 31.3 µM
- GI50 [2]: 67.8 µM
- GI50 ([3]; HepG2, 48 h): 42.1 µM
- GI50 [4]: 43.2 µM
- IC50 [5]: 0.0195 µM
- IC50 [6]: 0.00062 µM

Structure (SMILES): CC1(C)CC(NC(=O)c2ccc(Nc3ncc([N+](=O)[O-])c(Nc4ccc(Cl)cc4)n3)cc2)CC(C)(C)N1[O]
- GI50 ([1]; A549, 48 h): 5.6 µM
- GI50 [2]: 27.8 µM
- GI50 ([3]; HepG2, 48 h): 13 µM
- GI50 [4]: 33.3 µM
- IC50 [5]: 0.00034 µM
- IC50 [6]: 0.00161 µM

Structure (SMILES): CC1(C)CC(NC(=O)c2ccc(Nc3ncc(Br)c(Nc4ccccc4Cl)n3)cc2)CC(C)(C)N1[O]
- GI50 ([1]; A549, 48 h): 3.8 µM
- GI50 [2]: 3.2 µM
- GI50 ([3]; HepG2, 48 h): 2.1 µM
- GI50 [4]: 9.6 µM
- IC50 [5]: 0.00267 µM
- IC50 [6]: 0.00046 µM

Structure (SMILES): CC1(C)CC(NC(=O)c2ccc(Nc3ncc([N+](=O)[O-])c(Nc4ccc(C(=O)Nc5ccc(Cl)cc5)cc4)n3)cc2)CC(C)(C)N1[O]
- GI50 ([1]; A549, 48 h): 17.2 µM
- GI50 [2]: 46.3 µM
- GI50 ([3]; HepG2, 48 h): 24.1 µM
- GI50 [4]: 53 µM
- IC50 [5]: 0.00067 µM
- IC50 [6]: 0.02 µM

- GI50 ([1]; A549, 48 h): 8.9 µM
- GI50 [2]: 12.4 µM
- GI50 ([3]; HepG2, 48 h): 13.4 µM
- GI50 [4]: 11.3 µM
- IC50 [5]: 0.0491 µM
- IC50 [6]: 0.00228 µM
Structure (SMILES): CN1CCC(NC(=O)c2ccc(Nc3ncc(F)c(Nc4ccc(C(=O)Nc5ccccc5Cl)cc4)n3)cc2)CC1

Structure (SMILES): CC1(C)CC(NC(=O)c2ccc(Nc3ncc(F)c(Nc4ccccc4Cl)n3)cc2)CC(C)(C)N1[O]
- GI50 ([1]; A549, 48 h): 2.3 µM
- GI50 [2]: 2.7 µM
- GI50 ([3]; HepG2, 48 h): 1.2 µM
- GI50 [4]: 8.4 µM
- IC50 [5]: 0.00111 µM
- IC50 [6]: 0.00018 µM
